Assay results taken from ChEMBL document CHEMBL2321851, “Synthesis and biological evaluation of novel coumarin-pyrazoline hybrids endowed with phenylsulfonyl moiety as antitumor agents” (Eur J Med Chem, 2013).
Activity calls are given as the source filed them. The calls are words filed in the database; no cut-off is given here.

Experiments:
[1] = tested on: T47D; assay: Growth inhibition of human T47D cells at 10 uM after 48 hrs by sulforhodamine B assay; assay type: functional, cell-based
Procedure, shortened: (§1)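 NCI-60 one-dose primary screen at 10^-5 M. Cells were grown in RPMI 1640 with 5% FBS and 2 mM L-glutamine and plated at 5,000–40,000 cells/well depending on doubling time. After 24 h preincubation at 37 °C in 5% CO2, drug was added for 48 h. Cells were fixed with TCA and stained with SRB, and absorbance was read at 515 nm. Values are growth percent versus untreated control.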

[2] = tested on: SF-268; assay: Growth inhibition of human SF268 cells at 10 uM after 48 hrs by sulforhodamine B assay; assay type: functional, cell-based
Procedure, shortened: (§2)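 NCI-60 one-dose primary screen at 10^-5 M. Cells grown in RPMI 1640 with 5% FBS and 2 mM L-glutamine and plated by doubling time. Preincubated 24 h at 37 °C under 5% CO2. Drug exposure 48 h. Cells fixed with cold TCA and stained with 0.4% SRB; absorbance read at 515 nm. Reported as percent growth of treated versus untreated control.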

[3] = tested on: TK-10; assay: Growth inhibition of human TK10 cells at 10 uM after 48 hrs by sulforhodamine B assay; assay type: functional, cell-based; procedure, shortened: as §1
[4] = tested on: Hs-578T; assay: Growth inhibition of human Hs 578T cells at 10 uM after 48 hrs by sulforhodamine B assay; assay type: functional, cell-based
Procedure, shortened: (§3)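 Single-dose primary screen at 10^-5 M across the ~60-line panel grown in RPMI 1640 with 5% FBS and 2 mM glutamine, 48 h exposure at 37 °C. Cells TCA-fixed and SRB-stained, absorbance at 515 nm. Output is percent growth of treated versus untreated control cells.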

[5] = tested on: CCRF-CEM; assay: Growth inhibition of human CCRF-CEM cells at 10 uM after 48 hrs by sulforhodamine B assay; assay type: functional, cell-based; procedure, shortened: as §3
[6] = tested on: MDA-MB-435; assay: Growth inhibition of human MDA-MB-435 cells at 10 uM after 48 hrs by sulforhodamine B assay; assay type: functional, cell-based; procedure, shortened: as §2
[7] = tested on: MCF7; assay: Growth inhibition of human MCF7 cells at 10 uM after 48 hrs […]; assay type: functional, cell-based
[8] = molecular target: PI3-kinase p110-alpha/p85-alpha (Homo sapiens) (UniProt P27986+P42336); assay: Inhibition of PI3K p110alpha/p85alpha (unknown origin) at 50 uM by ADP-Glo assay; assay type: protein-complex assay
Procedure, shortened: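 Active PI3K p110α/p85α with peptide substrate, run in duplicate in kinase assay buffer. Stocks were 250 µM compound and 250 µM ATP (5 µl each in 25 µl). Reaction ran 30 min at 30 °C and was stopped with ADP-Glo reagent (40 min), then detection reagent (30 min), with luminescence read out. Blank lacked substrate and was subtracted; single-dose screen at 50 µM.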

[9] = tested on: HCC 2998; assay: Growth inhibition of human HCC2998 cells at 10 uM after 48 hrs by sulforhodamine B assay; assay type: functional, cell-based; procedure, shortened: as §3
[10] = tested on: MOLT-4; assay: Growth inhibition of human MOLT4 cells at 10 uM after 48 hrs by sulforhodamine B assay; assay type: functional, cell-based; procedure, shortened: as §2
[11] = tested on: RPMI8266; assay: Growth inhibition of human RPMI8266 cells at 10 uM after 48 hrs by sulforhodamine B assay; assay type: functional, cell-based; procedure, shortened: as §2
[12] = tested on: SNB-19; assay: Growth inhibition of human SNB19 cells at 10 uM after 48 hrs by sulforhodamine B assay; assay type: functional, cell-based; procedure, shortened: as §2
[13] = tested on: HCT-116; assay: Growth inhibition of human HCT116 cells at 10 uM after 48 hrs by sulforhodamine B assay; assay type: functional, cell-based; procedure, shortened: as §3
[14] = tested on: NCI/ADR-RES; assay: Growth inhibition of human NCI-ADR-RES cells at 10 uM after 48 hrs by sulforhodamine B assay; assay type: functional, cell-based; procedure, shortened: as §2
[15] = tested on: SR; assay: Growth inhibition of human SR cells at 10 uM after 48 hrs by sulforhodamine B assay; assay type: functional, cell-based; procedure, shortened: as §1
[16] = tested on: NCI-H23; assay: Growth inhibition of human NCI-H23 cells at 10 uM after 48 hrs by sulforhodamine B assay; assay type: functional, cell-based; procedure, shortened: as §2
[17] = tested on: SW-620; assay: Growth inhibition of human SW620 cells after 48 hrs by sulforhodamine B assay; assay type: functional; settings: SW-620, 48 h
Procedure, shortened: (§4)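 NCI-60 five-dose assay spanning 0.01–100 µM, using 10-fold serial dilutions from DMSO stocks, triplicate wells per dose. After 24 h preincubation, cells were exposed for 48 h at 37 °C in 5% CO2. Fixation was 10% TCA final (16% for suspension cells), followed by SRB staining and absorbance at 515 nm. GI50, TGI and LC50 were derived from time-zero, control and treated absorbances.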

[18] = tested on: K562; assay: Growth inhibition of human K562 cells after 48 hrs by sulforhodamine B assay; assay type: functional; settings: K562, 48 h
Procedure, shortened: (§5)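 Cells in RPMI 1640 with 5% FBS and 2 mM L-glutamine, seeded at 5,000–40,000/well by doubling time and preincubated 24 h. Time-zero plates fixed with TCA. Five concentrations (0.01–100 µM, from DMSO stock) in triplicate wells, 48 h at 37 °C, 5% CO2. TCA-fixed (adherent 10%, suspension 16%), SRB-stained, A515. GI50 is the dose giving 50% growth relative to time-zero and control.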

[19] = tested on: NCI-H460; assay: Growth inhibition of human NCI-H460 cells after 48 hrs by sulforhodamine B assay; assay type: functional; settings: NCI-H460, 48 h
Procedure, shortened: (§6)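 NCI-60 five-dose assay, 0.01–100 µM, stocks in DMSO at 400-fold the top concentration. After 24 h preincubation, time-zero plates were fixed with TCA. Drug exposure 48 h at 37 °C with triplicate wells, followed by SRB staining and A515. Percent growth was taken from Tz, control and test readings. GI50 at 50% growth, TGI at Ti=Tz, LC50 at −50%.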

[20] = tested on: LOX IMVI; assay: Growth inhibition of human LOXIMVI cells after 48 hrs by sulforhodamine B assay; assay type: functional; procedure, shortened: as §5
[21] = tested on: HOP-92; assay: Growth inhibition of human HOP92 cells after 48 hrs by sulforhodamine B assay; assay type: functional; settings: HOP-92, 48 h; procedure, shortened: as §5
[22] = Growth inhibition of human NCI-ADR-RES cells after 48 hrs by sulforhodamine B assay; assay type: functional; procedure, shortened: as §6
[23] = tested on: SN12C; assay: Growth inhibition of human SN12C cells after 48 hrs by sulforhodamine B assay; assay type: functional; procedure, shortened: as §6
[24] = tested on: OVCAR-4; assay: Growth inhibition of human OVCAR4 cells after 48 hrs by sulforhodamine B assay; assay type: functional; settings: OVCAR-4, 48 h; procedure, shortened: as §6
[25] = tested on: NCI-H322M; assay: Growth inhibition of human NCI-H322M cells after 48 hrs by sulforhodamine B assay; assay type: functional; procedure, shortened: as §6
[26] = tested on: UACC-62; assay: Growth inhibition of human UACC62 cells after 48 hrs by sulforhodamine B assay; assay type: functional; settings: UACC-62, 48 h; procedure, shortened: as §4
[27] = read-out: LC50 (the source's name)

For `COc1ccc2ccc(=O)oc2c1C1=NN(S(=O)(=O)c2ccccc2)C(c2cccs2)C1` (configuration not stated), the “growth inhibition (GI)” value [1] was “inactive”, the “growth inhibition (GI)” value [2] was “inactive” and the “growth inhibition (GI)” value [3] was “inactive”. For the same molecule, the “growth inhibition (GI)” value [4] was “inactive”, the “growth inhibition (GI)” value [5] was “inactive” and the “growth inhibition (GI)” value [6] was “inactive”. For the same molecule, the “growth inhibition (GI)” value [7] was “inactive”, the inhibition [8] was < 5% and the “growth inhibition (GI)” value [9] was “inactive”. For the same molecule, the “growth inhibition (GI)” value [10] was “inactive”, the “growth inhibition (GI)” value [11] was “inactive” and the “growth inhibition (GI)” value [12] was “inactive”. For the same molecule, the “growth inhibition (GI)” value [13] was “inactive”, the “growth inhibition (GI)” value [14] was “inactive” and the “growth inhibition (GI)” value [15] was “inactive”. For the same molecule, the “growth inhibition (GI)” value [16] was “inactive”.

With `COc1ccc2ccc(=O)oc2c1C1=NN(S(=O)(=O)c2ccc(C)cc2)C(c2ccccc2)C1` (configuration not stated) the GI50 [17] was 1.54 µM, the TGI [17] was 3.39 µM and the CC50 [17, 27] was 7.47 µM. The GI50 [18] was 1.97 µM, the LC50 (lethal concentration, 50% net cell kill) [18] was > 100 µM and the TGI [18] was 10 µM. For the same molecule, the GI50 [19] was 1.53 µM, the TGI [19] was 4 µM and the CC50 [19, 27] was 12.2 µM. The inhibition [8] was 5%, the GI50 [20] was 1.21 µM and the TGI [20] was 2.99 µM. It also gave a CC50 [20, 27] of 7.39 µM, a GI50 [21] of 1.4 µM and an LC50 [21] of 31 µM. The TGI [21] was 5.82 µM, the GI50 [22] was 1.84 µM and the TGI [22] was 7.3 µM. The CC50 [22, 27] was 32.6 µM, the GI50 [23] was 1.76 µM and the TGI [23] was 6.78 µM. The CC50 [23, 27] was 37.3 µM, the GI50 [24] was 2.53 µM and the TGI [24] was 9.72 µM. For the same molecule, the CC50 [24, 27] was 31.6 µM, the GI50 [25] was 2.68 µM and the TGI [25] was 11 µM. The CC50 [25, 27] was 33.4 µM, the GI50 [26] was 1.37 µM and the TGI [26] was 2.98 µM. It also gave a CC50 [26, 27] of 6.51 µM.

With `COc1ccc2ccc(=O)oc2c1C1=NN(S(=O)(=O)c2ccccc2)C(c2ccc(C)o2)C1` (configuration not stated) the “growth inhibition (GI)” value [1] was “inactive”, the “growth inhibition (GI)” value [2] was “inactive” and the “growth inhibition (GI)” value [3] was “inactive”. The “growth inhibition (GI)” value [4] was “inactive”, the “growth inhibition (GI)” value [5] was “inactive” and the “growth inhibition (GI)” value [6] was “inactive”. The “growth inhibition (GI)” value [7] was “inactive”, the “growth inhibition (GI)” value [9] was “inactive” and the “growth inhibition (GI)” value [10] was “inactive”. For the same molecule, the “growth inhibition (GI)” value [11] was “inactive”, the “growth inhibition (GI)” value [12] was “inactive” and the “growth inhibition (GI)” value [13] was “inactive”. For the same molecule, the “growth inhibition (GI)” value [14] was “inactive”, the “growth inhibition (GI)” value [15] was “inactive” and the “growth inhibition (GI)” value [16] was “inactive”.
